Compound activity: PubChem BioAssay, Sanford-Burnham Center for Chemical Genomics
Sampled rows, rich in hits. Any-hit rate of the full collection: about 1.8%.
Scp-1 inhibitor: blocks human Scp-1 phosphatase activity | Q9GZU7 | Recombinant Scp1, phosphopeptide, malachite green phosphate absorbance | inhibition, % at 20 µM | 0.88% of 340,000 active;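 active = inhibition above about 50% at 20 µM, limit read from the data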
Target sequence (Q9GZU7 76-261 limits assumed): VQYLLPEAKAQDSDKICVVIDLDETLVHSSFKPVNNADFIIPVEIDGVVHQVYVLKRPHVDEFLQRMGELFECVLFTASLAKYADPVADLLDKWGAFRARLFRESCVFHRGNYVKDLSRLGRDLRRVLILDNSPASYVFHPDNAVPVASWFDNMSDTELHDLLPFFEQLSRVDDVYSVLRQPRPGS
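Test system – truncated SCP-1 phosphatase (76-261aa) · Reagent – Phosphorylated 17-residue peptide substrate · Incubation – 45 min room-temperature reaction, 5 min colour, 30 min stabiliser · Detection – colorimetric phosphate reagent with accelerator and stabiliser, absorbance at 630 nm · Measure – % inhibition at 20 µM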
DNMT1 block: DNMT1 (human) enzyme inhibition | P26358 | AID 588458 | 0.83% of 360,000 active | DNMT1 molecular beacon, Hinp1I cleavage, fluorescence | inhibition (reported as % activation of signal), % at 10 µM; in the data active = inhibition above about 50%
STEP inh: blocks human striatal-enriched tyrosine phosphatase; recombinant STEP, OMFP fluorogenic substrate, fluorescence; P54829; AID 588621; 0.25% of 360,000 active; inhibition, % at 20 µM;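 active = inhibition at 20 µM, scaled per plate between control wells, above about 37%, limit read from the data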
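material = STEP tyrosine phosphatase | reagent = fluorogenic phosphatase substrate OMFP at 25 µM final | doses = single compound dose of 20 µM, 1% DMSO final | schedule = 20 min reaction, room temperature, in the dark | measured by = fluorescence, 480/540 nm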
SUMO1-SIM PPI: alters human SUMO1 binding to SIM partners. P63165. SUMO1 binding to a labelled peptide, TR-FRET, 1 h. inhibition, % at 20 µM. 0.33% of 360,000 active; in the data active = inhibition above about 37%
Target sequence (P63165 whole entry, looked up): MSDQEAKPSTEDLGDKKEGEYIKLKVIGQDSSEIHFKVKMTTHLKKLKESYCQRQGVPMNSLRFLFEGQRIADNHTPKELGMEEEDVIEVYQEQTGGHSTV
LMPTP block: LMPTP (human) inhibition | 0.22% of 360,000 active | P24666 | inhibition, % at 20 µM | recombinant LMPTP-A, OMFP fluorogenic substrate, fluorescence intensity;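 active = compounds that cut the enzyme signal by at least half of the control window in the single-dose screen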
Target sequence (P24666 whole entry, looked up): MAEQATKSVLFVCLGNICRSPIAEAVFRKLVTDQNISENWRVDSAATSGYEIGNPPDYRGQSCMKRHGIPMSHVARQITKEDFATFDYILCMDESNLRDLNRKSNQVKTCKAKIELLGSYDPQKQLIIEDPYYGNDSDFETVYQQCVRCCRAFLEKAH
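Test system: LMPTP-A phosphatase enzyme. Amount: LMPTP-A at 0.625 nM final in the reaction. Reagent: OMFP substrate, 400 µM final. Times: 50 min at room temperature. Signal: endpoint fluorescence intensity from OMFP dephosphorylation. Read-out basis: % inhibition. Benchmarks: no-enzyme and uninhibited controls.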
Scp-1 conf: Scp-1 (human) inhibition, single-dose confirmed | shares compounds with Scp-1 inhibitor | recombinant SCP-1 catalytic domain, phosphate release, malachite green absorbance | inhibition, % at 20 µM | 61% of 2,500 active | AID 540281
MG interference: colorimetric interference in Scp-1 counter-screen; shares compounds with Scp-1 inhibitor; Colorimetric interference counterscreen, malachite green absorbance 630 nm; apparent inhibition (interference), % at 20 µM; 2,500 tested, under 10 active;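 also: compounds added after enzyme reaction finished so only phosphate colour detection is probed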
Scp-1 Tm shift: binds human Scp-1, shifting its melting temperature | shares compounds with Scp-1 inhibitor | Recombinant SCP1, Sypro Orange thermal shift Tm | thermal shift relative to vanadate control, % at 40 µM | 25% of 1,500 active;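 active = substances whose mean melting-temperature shift, as a percentage of the reference inhibitor's shift, reaches about 5.3%, limit read from the data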
Large screens that a line does not name were inactive (follow-up assays come after a bar, where shown).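 The calls were made as follows, unless noted: active = inhibition of at least 30% at 20 µM; inactive = the rest.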

C[n+]1ccccc1Nc1cc([N+](=O)[O-])ccc1N	Scp-1 inhibitor 69 | Scp-1 conf 87 | MG interference inactive | Scp-1 Tm shift inactive
Cc1noc(C)c1NC(=O)N(C)C[C@H]1Oc2ccc(NS(=O)(=O)c3cn(C)cn3)cc2C(=O)N([C@H](C)CO)C[C@@H]1C	Scp-1 inhibitor 63.8 | Scp-1 conf inactive | MG interference inactive
Cn1c(=O)cc(SCC(=O)NCc2ccc(F)cc2)c2ccccc21	none | Scp-1 conf inactive | MG interference inactive
COc1ccc(C(CNS(=O)(=O)c2ccc(NC(C)=O)c(OC)c2)N2CCCC2)cc1 (configuration not stated)	none
O=C(O)c1ccc(CSc2n[nH]c(-c3ccco3)n2)cc1	Scp-1 inhibitor 52.4 | Scp-1 conf 31.7 | MG interference inactive | Scp-1 Tm shift inactive
C=CCC1NS(=O)(=O)OCC1NC(=O)OCC(Cl)(Cl)Cl (configuration not stated)	none
COc1ccc(-c2c(-c3ccccc3OC)sc3ccccc23)cc1C=O	Scp-1 inhibitor 50.1 | Scp-1 conf inactive | MG interference inactive
OCC1OC(Oc2cccc3ccccc23)C(O)C(O)C1O (configuration not stated)	none
COc1cccc(NC(=O)C2CCCN(S(=O)(=O)c3cccc4cccnc34)C2)c1 (configuration not stated)	Scp-1 inhibitor 86.4 | Scp-1 conf inactive | MG interference inactive
Cc1nnc(NC(=O)COc2ccc3c(C)cc(=O)oc3c2)s1	Scp-1 inhibitor 71 | Scp-1 conf 65 | MG interference inactive | Scp-1 Tm shift inactive
O=C(Nc1ccsc1C(=O)O)c1ccc(Cl)cc1	none
Cc1cccnc1NC(=O)CCc1nnc2ccc(NCc3ccco3)nn12	none
Cc1cc(C)cc(C(=O)N/N=C/c2ccoc2)c1	none
Nc1nnc(CC(=O)N/N=C/c2ccc(-c3cccc(C(=O)O)c3)o2)s1	Scp-1 inhibitor 54.5 | Scp-1 conf 44.9 | MG interference inactive | Scp-1 Tm shift inactive
O=C(O)c1ccc(CNc2ccccc2C(=O)O)cc1	Scp-1 inhibitor 53 | Scp-1 conf 54 | MG interference inactive | Scp-1 Tm shift inactive
Cc1ccc(C)c(C(=O)Nc2ccncc2)c1	Scp-1 inhibitor 78.1 | Scp-1 conf inactive | MG interference inactive
CCN(C(=O)CSc1nc2ccc(OC)cc2[nH]1)c1c(N)n(Cc2ccccc2)c(=O)[nH]c1=O	none
Cc1nnsc1S(=O)c1ccc(Br)cc1 (configuration not stated)	none
Cc1ccc(/C=C2\SC(=S)N(c3cccnc3)C2=O)o1	none
COC(=O)CN1CCN(C(=O)c2ccco2)CC1	none
Cc1cccc(N2CCN(C(=O)CCCCCn3c(=S)[nH]c4ccc(N5CCOCC5)cc4c3=O)CC2)c1C	Scp-1 inhibitor 82 | Scp-1 conf inactive | MG interference inactive
Cc1nc2sc3c(c2c(=O)[nH]1)CCC3	none
CCSc1nnc(NC(=O)CSc2sc3c(O)cc(=O)[nH]c3c2C#N)s1	Scp-1 inhibitor 77.3, DNMT1 block 77.1, LMPTP block 61.6 | Scp-1 conf 49.1 | MG interference inactive | Scp-1 Tm shift 12.9
COc1ccc(/C=C/C(=O)Oc2cccc(/C=N/NC(=O)c3cccc(F)c3)c2)cc1	Scp-1 inhibitor 87 | Scp-1 conf 37 | MG interference inactive | Scp-1 Tm shift inactive
Cc1cc(NC(=O)CSc2nc3ccccc3c(=O)n2Cc2ccccc2)no1	none
COc1ccc(OC)c(NC(=O)CN(C)CC(=O)Nc2ccccc2Cl)c1	Scp-1 inhibitor 58 | Scp-1 conf inactive | MG interference inactive
c1ccc(-c2nnc(-c3ccco3)o2)cc1	none
COc1ccc(/C=C2/SC(=S)N(Cc3ccccc3)C2=O)cc1O	none
CC1(C(=O)NCC2CC2)Cc2c(-c3ccccc3)ccnc2O1 (configuration not stated)	none (no result: Scp-1 inhibitor)
CC(C)Cc1nnc(NC(=O)CC(C)c2ccccc2)s1 (configuration not stated)	none
CCOc1ccc(CCNC(=O)C2CC=CCC2C(=O)OC(C)C)cc1OCC (configuration not stated)	none
O=C(CSc1nc2ccccc2c(=O)n1Cc1ccco1)NCc1ccco1	Scp-1 inhibitor 74 | Scp-1 conf 74 | MG interference inactive | Scp-1 Tm shift inactive
Cc1noc(C)c1NC(=O)N(C)C[C@H]1Oc2c(NC(=O)c3ccncc3)cccc2C(=O)N([C@H](C)CO)C[C@@H]1C	Scp-1 inhibitor 60.8 | Scp-1 conf inactive | MG interference inactive
Fc1ccc2cnc(-c3ccccc3)c(-c3cccc(C(F)(F)F)c3)c2c1	Scp-1 inhibitor 65 | Scp-1 conf inactive | MG interference inactive
O=C(CSc1ncnc2sc3c(c12)CCC3)N1CCOCC1	Scp-1 inhibitor 53.5 | Scp-1 conf 56.2 | MG interference inactive | Scp-1 Tm shift inactive
CC(C)CC(=O)N/C(N)=N/c1nc2ccccc2o1	none
Cc1ccc(OC(=O)N(C)C[C@@H]2OCc3cn(nn3)CCCC(=O)N([C@H](C)CO)C[C@H]2C)cc1	none (no result: Scp-1 inhibitor)
CCOC(=O)Nc1cc2c(cc1[N+](=O)[O-])-c1ccccc1C2=O	none
O=C(COC(=O)/C=C/c1ccco1)Nc1ccc(F)cc1Cl	Scp-1 inhibitor 50.3 | Scp-1 conf 36.3 | MG interference inactive | Scp-1 Tm shift inactive
CCOC(=O)Cn1c(=NC(=O)c2sc3ccccc3c2Cl)sc2cc(S(N)(=O)=O)ccc21	Scp-1 inhibitor 66.9, LMPTP block 57.8 | Scp-1 conf 75.2 | MG interference inactive | Scp-1 Tm shift 7.9
C[C@H](CO)N1C[C@H](C)[C@@H](CN(C)C(=O)Nc2ccc(C(F)(F)F)cc2)Oc2c(NC(=O)c3ccncc3)cccc2C1=O	Scp-1 inhibitor 88 | Scp-1 conf inactive | MG interference inactive
C=CCn1c(SCC(=O)NCc2ccc3c(c2)OCO3)nc2scc(-c3ccccc3)c2c1=O	none
Cc1cc(Br)ccc1NC(=O)CN(C)C(=O)Cn1c(=O)cnc2ccccc21	Scp-1 inhibitor 96 | Scp-1 conf 89 | MG interference inactive | Scp-1 Tm shift inactive
COc1ccc(-c2ccc(C(=O)Nc3cccc(C(F)(F)F)c3)c3occc23)c(C)c1	none (no result: Scp-1 inhibitor)
